# Test results reported in the array DNA melting data of Ke et al. (doi:10.1101/2024.01.08.574731).
# Experiments:
# [1] = melting temperature; fluorescence melt of hairpins on a sequencing array, two-state fit, raised by 9.35 °C to match UV melts; conditions: sodium 0.088 M
# Method in brief: (§1)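 Two-state fits, bootstrapped, provided melting temperature and folding enthalpy from Cy3 fluorescence normalised to pre-quench Cy3 and to control constructs. Library hairpins with annealed Cy3 and quencher oligos were imaged on a sequenced MiSeq flow cell in 50 mM Na-HEPES pH 8.0, 25 mM NaCl, at 2.5 °C intervals up to 60 °C. Four replicates were combined with inverse-variance weighting. A 9.35 °C upward shift was applied to fitted temperatures to match UV melts.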
# [2] = folding enthalpy; higher = less favourable; fluorescence melt of hairpins on a sequencing array, two-state fit; conditions: sodium 0.088 M
# Method in brief: as §1
Sequence,Tm [1],folding enthalpy [2]
GATCCACTTTGGATC ((((((...)))))),53.1 °C,-33.3 kcal/mol
GGATTAGGAAACTAATCC (((((((....))))))),55 °C,-40.5 kcal/mol
GATCAACGGTTTGATC ((((((....)))))),40.9 °C,-30.1 kcal/mol
GCACTGCGAAAGCCCTGC (((..((....))..))),28.8 °C,-12.5 kcal/mol
GGAATCGGAAACGATTCC (((((((....))))))),66.1 °C,-43.2 kcal/mol
GAGACCGAAAGGTACCTC ((((((....)))..))),30.7 °C,-11.9 kcal/mol
GATCCAAAATTGGATC ((((((....)))))),48.1 °C,-35.8 kcal/mol
GTCCGCGAAAGCGGGGAC ((((((....)))..))),47.3 °C,-8.28 kcal/mol
GCACCGGGAAACCGGTAC (.(((((....))))).),41 °C,-14.8 kcal/mol
GGTGCGGGAAACCGTACC (((.(((....))).))),58.1 °C,-44.7 kcal/mol
CGATGACGGAAACGTTCG (((..(((....)))))),36.7 °C,-29.1 kcal/mol
GTATGCGAAAGCATTTAC ((((((....)))..))),30.6 °C,-8.67 kcal/mol
GGACATCGAAAGATATCC (((.(((....))).))),38 °C,-29.8 kcal/mol
GCATTGCGAAAGCGACGC ((.(.((....)).).)),49.3 °C,-16.6 kcal/mol
GATCGAGAATTCGATC ((((((....)))))),57.4 °C,-39.7 kcal/mol
GATCGAGTCTTCGATC ((((((....)))))),58.4 °C,-37.6 kcal/mol
GGGACCCCGAAAGGGCCC (((..(((....)))))),58.6 °C,-20.3 kcal/mol
GATCAGGATCTGATC ((((((...)))))),48 °C,-32.1 kcal/mol
GATCGTTATTACGATC ((((((....)))))),56.1 °C,-39.8 kcal/mol
GCGATTGCGAAAGCACGC (((..(((....)))))),51.4 °C,-20.1 kcal/mol
GAGGGTGGAAACGCTCTC (((.(.(....).).))),49.4 °C,-20.3 kcal/mol
GATCAGAGTCTGATC ((((((...)))))),47.4 °C,-39.1 kcal/mol
GTGTTCGAAAGAACACAC ((((((....)))..))),65 °C,-11.8 kcal/mol
GATTACCCGAAAGGGATC (((..(((....)))))),26.3 °C,-12.1 kcal/mol

Sequence,Tm [1],folding enthalpy [2]
GATCATGGAAATGATC ((((((....)))))),52.4 °C,-36 kcal/mol
GTCCTCGGAAACGAGAAC ((.((((....)))).)),39.7 °C,-20.7 kcal/mol
GTTGTCGGAAACGACAGC (.(((((....))))).),55.7 °C,-24 kcal/mol
GGCTGGACGAAAGTCGCC (((..(((....)))))),52.5 °C,-20.2 kcal/mol
GCGATGTCGAAAGACCGC (((..(((....)))))),51 °C,-29.5 kcal/mol
GGGAGCCCGAAAGGGCCC (((..(((....)))))),58.8 °C,-10.7 kcal/mol
GTCTATCGAAAGATTGAC (((.(((....))).))),46.3 °C,-35.1 kcal/mol
GGAAATCGAAAGATATCC (((.(((....))).))),37.8 °C,-26.2 kcal/mol
GGGTGAGGAAACTCACTC (.(((((....))))).),53.9 °C,-17.8 kcal/mol
GTTGTCGGAAACGACGAC ((.((((....)))).)),55.1 °C,-24.8 kcal/mol
GATCTCCCTGGAGATC ((((((....)))))),59.4 °C,-43.7 kcal/mol
GAGATCCGAAAGGAACTC (((.(((....))).))),50.2 °C,-32.2 kcal/mol
GGTCCGGGAAACCGGGTC (..((((....))))..),47.6 °C,-12.7 kcal/mol
GTGAGACGAAAGTCCAC (((.(((....)))))),53.8 °C,-22.8 kcal/mol
GATCTCGCCAGAGATC ((((((....)))))),69 °C,-37.1 kcal/mol
GATCGCGAAAGCGCGATC ((((((....)))..))),64.1 °C,-30.8 kcal/mol
GACTCGAAAGAGTC (((((....))))),61.2 °C,-32.1 kcal/mol
GGCAAAGGAAACTTCGCC (((.(((....))).))),41 °C,-29.7 kcal/mol
GCACTTGGAAACAAGCGC ((.((((....)))).)),49.5 °C,-45 kcal/mol
GTTTATCGAAAGATCAAC (((.(((....))).))),34.6 °C,-22.1 kcal/mol
AGACGGAAACGTCT (((((....))))),53.5 °C,-21.2 kcal/mol
GATCATTGGAATGATC ((((((....)))))),46.5 °C,-36.1 kcal/mol
GCGGTCGGCCGC ((((....)))),60.1 °C,-24.2 kcal/mol
GAGACGGCGAAAGCCCTC (((..(((....)))))),34.5 °C,-6.29 kcal/mol

Sequence,Tm [1],folding enthalpy [2]
GTTACCGAAAGGTGAAC ((((((....))).))),39.9 °C,-14.8 kcal/mol
GTGTTGCGAAAGCAGCAC (((.(((....))).))),64.3 °C,-30.2 kcal/mol
GACATGGGAAACTGTGTC ((((..(....)..)))),37.2 °C,-28.2 kcal/mol
GTACGGCGAAAGCCTAC (((.(((....)))))),44.4 °C,-14.9 kcal/mol
GATCTTCCTAAAGATC ((((((....)))))),43.7 °C,-31.7 kcal/mol
GATCGAGATTTCGATC ((((((....)))))),51.8 °C,-46.7 kcal/mol
GCATCGAAAGATGC (((((....))))),69.2 °C,-31.8 kcal/mol
GATGGGGGAAACCCTATC (((.(((....))).))),45 °C,-23.4 kcal/mol
GATCATTGAGATGATC ((((((....)))))),49.8 °C,-39.4 kcal/mol
GAAGTGACGAAAGTCTTC (((..(((....)))))),27.8 °C,-8.64 kcal/mol
GTTTACCGAAAGGTTAAC (((.(((....))).))),43.7 °C,-24.9 kcal/mol
GCTGTGGGAAACCGCAGC ((((.((....)).)))),60.7 °C,-44.6 kcal/mol
GATCTGGAGGCAGATC ((((((....)))))),48.1 °C,-31.1 kcal/mol
GAAGCCGAAAGGCCTTC ((((((....))).))),48.8 °C,-16.2 kcal/mol
GTGAATCGAAAGATACAC (((.(((....))).))),46.9 °C,-27.9 kcal/mol
GGAGGGGGAAACCCCTTC (.(((((....))))).),50.6 °C,-24.1 kcal/mol
GACGTGGGAAACCACGCC (.(((((....))))).),48.6 °C,-14 kcal/mol
GACAAAGCGAAAGCTGTC (((..(((....)))))),50.6 °C,-19.7 kcal/mol
GCCTATACGAAAGTAGGC (((..(((....)))))),48.3 °C,-28.6 kcal/mol
GCATAGCGAAAGCTTGC (((.(((....)))))),54.3 °C,-22.5 kcal/mol
GCGCGACGAAAGTCACGC (((.(((....))).))),68.9 °C,-36.3 kcal/mol
CGCGGACTGTCCGCG ((((((...)))))),64.7 °C,-42.3 kcal/mol
GGTTCGGGAAACCGAACC (((((((....))))))),69.2 °C,-38.2 kcal/mol
GCGCGGCGAAAGCCATGC ((..(((....)))..)),53.3 °C,-16.4 kcal/mol

Sequence,Tm [1],folding enthalpy [2]
GTTATCTCGAAAGAGAAC (((..(((....)))))),29.8 °C,-11.8 kcal/mol
GGTAGTCGAAAGACGACC (((.(((....))).))),54.2 °C,-44.9 kcal/mol
GATCGAACCTCGATC ((((((...)))))),50.7 °C,-34.4 kcal/mol
GTTTCCGAAAGGACAAC ((((((....))).))),39.6 °C,-16.6 kcal/mol
GATCTATATTTAGATC ((((((....)))))),43.1 °C,-34.6 kcal/mol
GCAAGGCGAAAGCACTGC (((..((....))..))),46.7 °C,-19.7 kcal/mol
GACAAGACGAAAGTCGTC (((..(((....)))))),40.8 °C,-13.1 kcal/mol
GAGACCGAAAGGTTGCTC ((((((....)))..))),36.2 °C,-14.1 kcal/mol
TTTTGGAAACAAAA (((((....))))),27.4 °C,-9.86 kcal/mol
GAAGTTGGAAACGACTTC (((((.(....).))))),47.4 °C,-39 kcal/mol
GTGAAAGAAATTTCAC ((((((....)))))),44.3 °C,-29.4 kcal/mol
GACCTGCGAAAGCACGTC (((.(((....))).))),42.8 °C,-25.4 kcal/mol
GACCCCGGAAACGGGGCC (.(((((....))))).),53.6 °C,-12.9 kcal/mol
GTGAACGAAAGTTCTCAC ((((((....)))..))),35 °C,-14.3 kcal/mol
GGTGACGAAAGTCAGACC ((((((....)))..))),44.6 °C,-14.6 kcal/mol
GGGTTGAAAAACCC (((((....))))),55.5 °C,-29.5 kcal/mol
GATCAAATTCTTGATC ((((((....)))))),41.4 °C,-32.6 kcal/mol
GCGGGATGCCGC ((((....)))),55.8 °C,-22.6 kcal/mol
GATCTTGCCGAAGATC ((((((....)))))),46.1 °C,-28.1 kcal/mol
GGTAACGAAAGTTAGACC ((((((....)))..))),33.6 °C,-13 kcal/mol
GATCGGACCCCGATC ((((((...)))))),54.1 °C,-39.4 kcal/mol
